Assay outcomes (PubChem)
In the library only some 0.9% were active in any assay of this set; here they are far more common.
DAGLB inh: diacylglycerol lipase beta (human) inhibition; 340,000 tested, 0.059% active; Q8NCG7; AID 504411; inhibition, % at 5.17 µM; HEK293T DAGLB membrane lysate, EnzChek fluorogenic substrate; in the data active means inhibition above about 34%;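 further: 0% = enzyme with vehicle and 100% = wells lacking enzyme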
Target sequence (Q8NCG7 whole entry, looked up): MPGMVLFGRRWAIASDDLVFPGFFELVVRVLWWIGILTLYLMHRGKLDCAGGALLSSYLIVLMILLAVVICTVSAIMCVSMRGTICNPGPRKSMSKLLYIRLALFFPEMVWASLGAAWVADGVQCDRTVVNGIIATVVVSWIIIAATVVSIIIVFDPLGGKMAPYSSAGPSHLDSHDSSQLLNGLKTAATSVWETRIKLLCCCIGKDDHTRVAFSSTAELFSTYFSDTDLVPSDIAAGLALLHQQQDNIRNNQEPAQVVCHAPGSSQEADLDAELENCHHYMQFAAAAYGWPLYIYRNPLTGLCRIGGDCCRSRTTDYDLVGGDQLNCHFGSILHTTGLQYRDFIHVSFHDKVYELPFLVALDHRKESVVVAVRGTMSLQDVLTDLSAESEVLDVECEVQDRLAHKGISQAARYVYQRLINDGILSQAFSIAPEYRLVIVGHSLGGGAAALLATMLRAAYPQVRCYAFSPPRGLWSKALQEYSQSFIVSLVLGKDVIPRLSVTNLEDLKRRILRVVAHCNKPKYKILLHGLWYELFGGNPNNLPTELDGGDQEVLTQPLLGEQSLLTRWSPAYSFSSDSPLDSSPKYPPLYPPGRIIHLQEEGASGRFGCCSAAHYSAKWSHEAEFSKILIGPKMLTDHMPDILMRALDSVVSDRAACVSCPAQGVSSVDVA
SKN-1 inh: C. elegans SKN-1 inhibition; C. elegans VP596 Pgst-4::GFP/RFP ratio, acrylamide-induced, 24 h; inhibition, % at 21.8 µM; 360,000 tested, 0.49% active;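 active means interference check ratio from 0.5 to 1.5 plus GFP to RFP signal ratio inhibition reaching or exceeding a fixed threshold, cut at about 30% in these data, passing the limit was not always enough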
DDE Tn6 FP inh: disrupts Tn6 cyclic peptide binding to fibrin D-Dimer-E complex | Fibrin DD(E) TRITC-Tn6 fluorescence polarization displacement | inhibition, % at 8.3 µM | 370,000 tested, 0.21% active | AID 720509;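 active means inhibition above a per-campaign cutoff: mean of compounds within control limits plus 3 SD, cut at about 15% in these data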;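 further: 0% = median of all compound wells on the plate and 100% = blocking peptide control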
PolyA inh: blocks polyadenylation in yeast reporter cells; S. cerevisiae SKY197-pL101 polyadenylation reporter, beta-gal luminescence; efflux-impaired pdr1/pdr3 knockout yeast; score 100 = 6 SD above DMSO; 300,000 tested, 0.02% active; activity score, % at 12 µM;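 active means lowest replicate activity score at least 50, where 100 means six control SD above control mean; inconclusive means lowest score under 50 but half or more replicates reach 50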;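 further: yeast exposed to compound for 9 h at 30 °C; higher score means more reporter readthrough which indicates perturbed polyadenylation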
Tn7 DDE FP: disrupts Tn7 cyclic peptide binding to fibrin D-Dimer-E complex | inhibition, % at 8.3 µM | P02675 | 370,000 tested, 0.13% active | FP displacement of FITC-Tn7 peptide from fibrin DD(E); 0% = median of compound wells per plate | AID 720508;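 active means inhibition above the mean of compounds falling within the control limits plus 3 SD of them, cut at about 14% in these data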;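 further: 0% = plate median of compound wells and 100% = 10 µM Aha-Tn7 peptide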
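Test system – human fibrin DD(E) · Times – 10 min preincubation, 3 h with tracer, room temperature · Detection – fluorescence polarization of the labelled Tn7 tracer · Measure – percent inhibition normalized to high-control wells · Benchmarks – high control wells with 10 µM unlabelled Aha-Tn7 peptide (full inhibition) · Repeats – singlicate testing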
MT1-MMP act inh: inhibitors of human MT1-MMP activation. HT1080 RFP-PRO-GFP cells, GFP/RFP ratio fluorescence, overnight; percent of plate control window, DMSO zero. GFP/RFP ratio change, % at 20 µM. 360,000 tested, 0.061% active. AID 651647;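 active means GFP/RFP ratio change of at least 30% with cell ATP level not reduced by more than half and red fluorescence within 50% of control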
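Read-out: GFP/RFP fluorescence ratio; Test system: RFP-PRO-GFP reporter HT1080 cells; Compound dosing: single-point 20 µM compound, 1% DMSO; Times: overnight compound exposure at 37 °C.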
* = called active by the depositor; ? = inconclusive; . = no result given.

SMILES	DAGLB inh	SKN-1 inh	DDE Tn6 FP inh	PolyA inh	Tn7 DDE FP	MT1-MMP act inh
Cc1ccc(CSc2nc3ccccc3cc2C=O)cc1	-10.1	41.7*	5.5	9.7	-7.8	2.1
COC(=O)c1ccc(CC2(C)C(=O)Nc3ccc(-c4cccc(C(F)(F)F)c4)cc32)o1 (centres undefined)	.	39.1*	-1.4	.	-0.9	3.3
Cc1cc(/C=C(\C#N)C(=O)Nc2ccc(F)cc2)c(C)n1-c1ccc(N2CCOCC2)c([N+](=O)[O-])c1	-1.3	38.5*	-1.4	-6.8	-12.5	3.8
Brc1ccc2oc(-c3ccn[nH]3)cc2c1	.	38.5*	6.7	-4.3	5.0	1.8
CCN(CC)C(=O)CNc1nnnn1-c1ccccc1	.	.	-2.2	.	-5.0	.
CSc1nc(N)nc(-c2cccs2)c1C#N	-4.5	12.7	4.0	-6.0	1.0	-5.2
N/C(=N\OC(=O)COc1ccc(Br)cc1)c1ccncc1	1.3	0.4	-7.1	-5.1	-3.9	0.7
CCn1c(SCC(=O)Nc2ccc(NC(=O)c3cccs3)cc2)nnc1-c1cccnc1	0.0	35.1*	-10.8	10.4	-1.2	-4.0
Fc1ccc(-c2nnc(-c3ccc(F)cc3)o2)cc1	-7.8	38.7*	4.3	-7.1	4.1	-1.2
CCC(=O)N[C@@H]1C[C@@H]2O[C@@H](CO)CC[C@@H]2O[C@@H]1CCc1ccc(-c2cccc(OC)c2)cc1	.	.	-2.4	.	-3.8	.
O=C(O)CN1C(=O)/C(=C/c2ccc(N3CCCCC3)o2)SC1=S	1.4	4.6	4.5	105.6*	8.2	30.9
FC(F)(F)C1=CC(c2ccc(Cl)cc2)=NCCN1	1.4	36.1*	-5.3	16.8	-2.3	2.5
COc1ccccc1C(=O)Nc1ccccn1	-2.1	13.6	7.0	.	1.1	-1.0
COc1ccccc1C(=O)Nc1ccc(Br)c2cccnc12	-9.0	38.9*	2.7	9.6	-4.9	-3.3
O=C(NCc1ccc(C(=O)NCC2CCCO2)cc1)c1cccc(Br)c1 (centres undefined)	.	.	4.7	.	1.6	.
O=C(Nc1cccc2[nH]ncc12)NS(=O)(=O)c1ccccc1	1.1	60.6	59.6*	38.0	3.1	3.8
c1csc(-c2noc(COc3ccc4c(c3)CCCC4)n2)c1	-26.6	37.8*	8.2	3.6	-1.4	-5.3
Clc1ccc(OCc2nc(-c3ccccn3)n[nH]2)cc1	-4.6	-10.1	2.7	3.5	0.9	6.4
COC(=O)C1CCN(C(=O)C2CC(=O)N(c3ccc(OC)cc3)C2c2ccc(OC)cc2)CC1 (centres undefined)	.	.	-0.4	.	-7.1	.
c1ccc(-c2ccc(CNc3nc(-c4ccccn4)nnc3-c3ccccc3)cc2)cc1	.	.	-13.5	.	-7.5	.
O=c1c2ccccc2n(Cc2ccco2)n1[C@@H](Cc1ccccc1)Cn1cc(C2CCCC2)nn1	.	.	7.9	.	9.2	.
CN(C)C(=O)c1cccc(-c2cnc3c(NC=O)cc(-c4ccc(N(C)C)cc4)cn23)c1	.	36.0*	10.8	.	1.1	-57.0
COc1ccc(-c2cccc(NC(=O)COc3ccc(Cl)cc3)c2)nn1	0.3	9.1	.	80.9*	.	3.6
COc1cc(/C=C2/SC(=S)N(Cc3ccccc3)C2=O)ccc1OCC(=O)O	3.9	-4.1	1.9	-8.1	-5.5	6.2
Cc1cccc(CNC(=S)OCCN2CCCC23CCC(c2ccccc2)CC3)c1 (centres undefined)	.	.	-1.1	.	-1.1	.
SMILES	DAGLB inh	SKN-1 inh	DDE Tn6 FP inh	PolyA inh	Tn7 DDE FP	MT1-MMP act inh
Clc1ccccc1-c1nnc(-c2ccccc2Cl)o1	-20.3	66.9*	3.5	-14.2	6.1	-2.2
Brc1ccc(OCc2nc(-c3ccccn3)n[nH]2)cc1	-9.3	28.2*	2.1	9.8	-1.1	1.8
c1ccc(CSc2nccc(-c3ccco3)n2)cc1	.	43.4*	-3.1	-14.2	5.9	-4.4
CN(CCO)c1ccc2c(c1)Oc1ccccc1CN(Cc1cn(Cc3ccc(C(F)(F)F)cc3)nn1)S2(=O)=O	.	.	7.9	.	0.6	.
O=C(NCCc1c[nH]c2ccccc12)OCc1cn(Cc2ccccc2F)nn1	.	.	-1.6	.	4.4	.
O=C(NCc1ccco1)c1sc2cc(Cl)ccc2c1Cl	-17.4	38.5*	-1.2	-2.7	-0.3	5.0
O=C(CCc1ccccc1-c1ccccc1CCNC(=O)c1c(F)cccc1F)NCc1ccccc1	.	.	-1.2	.	-3.0	.
O=C1/C(=C\c2ccc(C(F)(F)F)cc2)CSc2sccc21	-6.6	36.5*	-9.6	-18.7	-4.1	0.5
CN1CCC(N[C@@H](Cc2ccccc2)C(=O)NCCCc2ccccc2)(C(=O)NCCc2c[nH]c3ccccc23)CC1	.	.	1.6	.	-0.2	.
COc1ccccc1C1c2c(ncn(-c3ccccc3)c2=N)Oc2ccc3ccccc3c21 (centres undefined)	.	.	2.1	.	1.3	.
Cc1c(C)n(C)c2ccc(C(=O)NCCN3CCOCC3)cc12	-0.6	49.9*	-4.2	1.8	-0.5	2.3
C=C(C)C1CC=C(C)/C(=N/NC(=O)c2ccc(NC(=O)CC)cc2)C1 (centres undefined)	-1.3	-11.3	-0.8	2.2	6.4	4.3
O=Cc1cc2ccccc2nc1SCc1ccc(Cl)cc1	-3.5	3.3	-3.4	0.0	-5.0	9.9
CC(c1ccccc1)C1CC(=O)N(c2ccc(C(=O)O)cc2)C1=O (centres undefined)	5.5	9.9	-0.1	-0.5	9.1	2.3
COc1ccccc1N=Nc1c(O)[nH]c2ccc(Br)cc12	-1.1	49.9*	-3.0	29.9	10.4	-40.6
FC(F)(F)c1cccc(-c2nc(-c3ccncc3)no2)c1	-4.8	50.1*	-2.8	-18.5	-7.3	0.5
O=S1(=O)c2ccc(N3CCN(Cc4ccccc4F)CC3)cc2Oc2ccccc2CN1Cc1cn(Cc2ccc(F)cc2)nn1	.	.	5.5	.	-8.1	.
CCOC(=O)N1CCN(C(=O)C[C@H]2C[C@@]3(C(=O)OC)C(=C[C@H](C(C)C)O[C@@H]3C3CC3)N(Cc3ccc4c(c3)OCO4)C2=O)CC1	.	.	-3.8	.	-6.7	.
COc1ccccc1CN(Cc1cc2c(C)ccc(C)c2[nH]c1=O)Cc1nnnn1Cc1ccco1	2.4	37.2*	-6.3	-6.3	6.3	-14.1
CCCCC(=O)N[C@H]1CC[C@@]23CCCN2C(=O)CCC[C@H]3[C@H]1C	.	.	-2.3	.	-2.1	.
COc1cccc(-c2nc(-c3ccccc3)no2)c1	-6.4	-4.2	-1.3	4.1	-2.0	-6.6
N#CCc1nn2c(-c3ccccc3)ccnc2c1C#N	0.4	43.2*	-2.2	-3.3	3.1	1.7
